ChEMBL document CHEMBL4340532, “Design, synthesis, and biological evaluation of novel 2'-deoxy-2'-fluoro-2'-C-methyl 8-azanebularine derivatives as potent anti-HBV agents” (Bioorg Med Chem Lett, 2019)

Columns and labels:
Hepatitis B virus [1] = experiment: Antiviral activity against Hepatitis B virus infected in human HepG2.2.15 cells assessed as inhibition of HBsAg secretion at 20 uM supplemented with fresh medium containing compound every 3 days for 6 days and measured on day 9 by ELISA relative to control; type: functional
Procedure, shortened: (§1)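 HepG2.2.15 cells were exposed to compound for up to 9 days. The initial screen used 20 µM for 9 days, with lamivudine (20 µM) as positive control. Follow-up used 10, 20 or 40 µM sampled at days 3, 6 and 9. HBsAg and HBeAg were quantified in culture supernatant by ELISA and compared with a no-drug control. Results are mean ± SD of three experiments.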

Hepatitis B virus [2] = experiment: Antiviral activity against Hepatitis B virus infected in human HepG2.2.15 cells assessed as inhibition of HBeAg secretion at 20 uM supplemented with fresh medium containing compound every 3 days for 6 days and measured on day 9 by ELISA relative to control; type: functional; procedure, shortened: as §1
[3] = Cytotoxicity against human HepG2 cells supplemented with fresh medium containing compound every 3 days for 9 days measured post-last dose by MTT assay; type: cell-based
Procedure, shortened: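 HepG2 cells were exposed to compound for 3 or 9 days and viability was read by MTT assay. CC50 is the concentration causing 50% cytotoxicity. Results are mean ± SD of three experiments.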

With `C[C@@]1(F)[C@H](O)[C@@H](CO)O[C@H]1n1nnc2c(N)ncnc21` the “inhibition (INH)” value (Hepatitis B virus [1]) was 9.9%, the “inhibition (INH)” value (Hepatitis B virus [2]) was 10% and the CC50 at 216 h [3] was greater than 600 µM.
With `CCCCNc1ncnc2c1nnn2[C@@H]1O[C@H](CO)[C@@H](O)[C@@]1(C)F` the “inhibition (INH)” value (Hepatitis B virus [1]) was 17%, the “inhibition (INH)” value (Hepatitis B virus [2]) was 11.6% and the CC50 at 216 h [3] was greater than 600 µM.
